From ChEMBL document CHEMBL4196126, “Optimization of 3-Pyrimidin-4-yl-oxazolidin-2-ones as Orally Bioavailable and Brain Penetrant Mutant IDH1 Inhibitors” (ACS Med Chem Lett, 2018)
Converted amounts (≈) assume the structure as drawn.

Tests used:
[1] = Clearance in Sprague-Dawley rat plasma at 1 mg/kg, iv or 10 mg/kg, po by mass spectrometry based HPLC method; assay type: ADME, organism-based
Outline: (§1)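 Rats and mice received a single 1 mg/kg intravenous dose and a 10 mg/kg oral dose. Plasma clearance was taken from the intravenous arm. Oral AUC and oral bioavailability were taken from the oral arm.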

[2] = Oral bioavailability in Sprague-Dawley rat at 10 mg/kg by mass spectrometry based HPLC method; assay type: ADME, organism-based; conditions: in vivo; outline: as §1
[3] = Intrinsic clearance in rat liver microsomes at 1 uM in presence of NADPH by LC-MS/MS analysis; assay type: ADME, microsome; conditions: read-out: CLH
[4] = target: T1, Isocitrate dehydrogenase [NADP] cytoplasmic (Homo sapiens, UniProt O75874, R132H); assay: Inhibition of IDH1 R132H mutant (unknown origin) expressed in HCT116 cells assessed as reduction in 2-HG levels after 48 hrs by LC-MS/MS analysis; assay type: cell-based
[5] = AUC in Sprague-Dawley rat at 10 mg/kg, po by mass spectrometry based HPLC method; assay type: ADME, organism-based; conditions: in vivo; outline: as §1
[6] = target: T1, Isocitrate dehydrogenase [NADP] cytoplasmic; assay: Inhibition of IDH1 R132H mutant (unknown origin) using alphaKG as substrate in presence of NADPH by LC-MS/MS analysis
[7] = Intrinsic clearance in human liver microsomes; assay type: ADME, microsome; conditions: read-out: CLH
[8] = Intrinsic clearance in mouse liver microsomes; assay type: ADME, microsome; conditions: read-out: CLH
[9] = Plasma protein binding in rat plasma at 5 uM after 4 hrs by rapid equilibrium dialysis based LC/MS/MS method
[10] = target: T1, Isocitrate dehydrogenase [NADP] cytoplasmic; assay: Inhibition of IDH1 R132H mutant (unknown origin) assessed as NADPH consumption using alpha-ketoglutarate as substrate by fluorescence assay
Mus musculus [11] = assay: Time at which unbound plasma concentration stays above cellular IDH1 R132H mutant inhibitory IC50 in HSD athymic nude mouse xenografted with human HCT116 cells; assay type: ADME, organism-based; conditions: in vivo
Outline: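 After a single 150 mg/kg oral dose in HCT116-IDH1 R132H/+ xenograft mice, unbound plasma concentration was estimated from total plasma levels corrected by mouse plasma protein binding. It was then followed over time against the HCT116-IDH1 R132H/+ cellular IC50.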

[12] = Oral bioavailability in C57BL/6 mouse at 10 mg/kg by mass spectrometry based HPLC method; assay type: ADME, organism-based; conditions: in vivo; outline: as §1
[13] = target: Isocitrate dehydrogenase [NADP] cytoplasmic (Homo sapiens, UniProt O75874, R132C); assay: Inhibition of IDH1 R132C mutant (unknown origin) assessed as NADPH consumption using alpha-ketoglutarate as substrate by fluorescence assay
[14] = target: Isocitrate dehydrogenase [NADP] cytoplasmic (Homo sapiens, UniProt O75874); assay: Inhibition of wild-type IDH1 (unknown origin) assessed as NADPH production using isocitrate as substrate by fluorescence assay
Mus musculus [15] = assay: In vivo inhibition of IDH1 R132H mutant in HSD athymic nude mouse tumor xenografted with human HCT116 cells assessed as reduction in 2-HG level at 150 mg/kg, po measured 16 to 24 hrs post dose by LC-MS/MS analysis relative to control; assay type: functional; conditions: HCT-116, po
Outline: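 Mice bearing HCT116-IDH1 R132H/+ xenograft tumors received a single 150 mg/kg oral dose. 2-HG was measured in tumor tissue and expressed as percent inhibition relative to vehicle-treated tumors over a 16−24 h post-dose window. Plasma drug concentrations were measured alongside.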

Homo sapiens [16] = organism: Homo sapiens; assay: Selectivity ratio of IC50 for wild-type IDH1 (unknown origin) to IC50 for IDH1 R132H mutant (unknown origin)
[17] = Clearance in C57BL/6 mouse plasma at 1 mg/kg, iv or 10 mg/kg, po by mass spectrometry based HPLC method; assay type: ADME, organism-based; outline: as §1
[18] = AUC in C57BL/6 mouse at 10 mg/kg, po by mass spectrometry based HPLC method; assay type: ADME, organism-based; conditions: in vivo; outline: as §1
[19] = Solubility of the compound at pH 6.8; assay type: physicochemical; conditions: buffer
[20] = Ratio of AUC in Sprague-Dawley rat brain to plasma at 1 mg/kg, iv or 10 mg/kg, po; assay type: ADME, organism-based; conditions: read-out: Ratio AUC
[21] = Plasma protein binding in mouse plasma at 5 uM after 4 hrs by rapid equilibrium dialysis based LC/MS/MS method
Homo sapiens [22] = organism: Homo sapiens; assay: Selectivity ratio of IC50 for wild-type IDH1 (unknown origin) to IC50 for IDH1 R132C mutant (unknown origin)

T1 sequence (O75874 2-414 R132H limits assumed): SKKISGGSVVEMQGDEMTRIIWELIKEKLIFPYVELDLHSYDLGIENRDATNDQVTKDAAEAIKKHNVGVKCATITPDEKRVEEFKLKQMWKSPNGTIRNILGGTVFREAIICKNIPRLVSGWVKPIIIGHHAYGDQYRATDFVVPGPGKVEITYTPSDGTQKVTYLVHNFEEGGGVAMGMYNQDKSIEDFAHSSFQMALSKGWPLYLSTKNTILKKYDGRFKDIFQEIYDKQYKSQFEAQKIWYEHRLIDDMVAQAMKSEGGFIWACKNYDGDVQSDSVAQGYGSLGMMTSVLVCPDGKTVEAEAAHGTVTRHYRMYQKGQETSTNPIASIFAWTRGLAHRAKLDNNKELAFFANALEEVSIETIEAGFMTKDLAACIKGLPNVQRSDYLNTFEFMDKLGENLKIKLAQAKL
Isocitrate dehydrogenase [NADP] cytoplasmic (Homo sapiens, UniProt O75874, R132C), sequence (O75874 2-414 R132C limits assumed): as the sequence (O75874 2-414 R132H limits assumed) above, with H131C counted along it
Isocitrate dehydrogenase [NADP] cytoplasmic (Homo sapiens, UniProt O75874), sequence (O75874 whole entry): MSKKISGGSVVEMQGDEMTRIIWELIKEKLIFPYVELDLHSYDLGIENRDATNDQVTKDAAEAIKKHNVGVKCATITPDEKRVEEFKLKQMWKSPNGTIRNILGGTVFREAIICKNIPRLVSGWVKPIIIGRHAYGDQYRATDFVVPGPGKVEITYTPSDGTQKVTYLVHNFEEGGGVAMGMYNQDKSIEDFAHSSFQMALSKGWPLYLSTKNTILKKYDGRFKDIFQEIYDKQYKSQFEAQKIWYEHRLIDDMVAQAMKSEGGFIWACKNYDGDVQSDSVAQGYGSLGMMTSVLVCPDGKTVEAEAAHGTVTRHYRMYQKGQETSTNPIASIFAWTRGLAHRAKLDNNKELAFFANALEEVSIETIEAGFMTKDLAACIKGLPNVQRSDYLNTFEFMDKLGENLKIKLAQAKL

Structure (SMILES): C[C@H](Nc1ncc(F)c(N2C(=O)OC[C@@H]2C)n1)c1cn(-c2ccc(Cl)cc2)cn1
- clearance [1]: 17 mL/min/kg
- bioavailability [2]: 67%
- microsomal CLint at 1 µM [3]: 101 to 103 µL/min/mg
- IC50 [4]: 47 nM
- AUC [5]: 14 µM·h

Structure (SMILES): C[C@H](Nc1ncc(F)c(N2C(=O)OC[C@@H]2CF)n1)c1cn(-c2ccc(Cl)cc2)cn1
- microsomal CLint at 1 µM [3]: 28 µL/min/mg
- IC50 [4]: 24 nM

Structure (SMILES): C[C@H](Nc1ncc(F)c(N2C(=O)OC[C@@H]2[C@@H](C)F)n1)c1cn(-c2ccc(Cl)cc2)cn1
- microsomal CLint at 1 µM [3]: 237 µL/min/mg
- IC50 [4]: 240 nM

Structure (SMILES): CC(C)[C@H]1COC(=O)N1c1ccnc(N[C@@H](C)c2nc(-c3ccccc3Cl)no2)n1
- microsomal CLint at 1 µM [3]: 924 µL/min/mg
- IC50 [6]: 610 nM

Structure (SMILES): C[C@H](Nc1ncc(F)c(N2C(=O)OC[C@@H]2[C@H](C)F)n1)c1cn(-c2ccc(Cl)cc2)cn1
- microsomal CLint at 1 µM [3]: 272 µL/min/mg
- IC50 [4]: 22 nM

Structure (SMILES): C[C@H](Nc1nccc(N2C(=O)OC[C@@H]2CF)n1)c1cn(-c2ccc(Cl)cc2)cn1
- microsomal CLint at 1 µM [3]: 75 µL/min/mg
- IC50 [4]: 30 nM

Structure (SMILES): C[C@H](Nc1ncc(F)c(N2CCOC2=O)n1)c1cn(-c2ccc(Cl)cc2)cn1
- microsomal CLint at 1 µM [3]: 34 µL/min/mg
- microsomal CLint [7]: 59 µL/min/mg
- IC50 [4]: 500 nM
- microsomal CLint [8]: 73 µL/min/mg

Structure (SMILES): CC(C)[C@H]1COC(=O)N1c1ccnc(N[C@@H](C)c2cn(-c3ccc(Cl)cc3)cn2)n1
- microsomal CLint at 1 µM [3]: 489 µL/min/mg
- IC50 [4]: 15 nM

Structure (SMILES): CC[C@H]1COC(=O)N1c1nc(N[C@@H](C)c2cn(-c3ccc(Cl)cc3)cn2)ncc1F
- microsomal CLint at 1 µM [3]: 448 µL/min/mg
- IC50 [4]: 13 nM

Structure (SMILES): C[C@H](Nc1nccc(N2C(=O)OC[C@@H]2CF)n1)c1cn(-c2ccc(C(F)(F)F)cc2)cn1
- clearance [1]: 2.6 mL/min/kg
- PPB at 4 h, 5 µM [9]: 0.98
- IC50 [10]: 21 nM
- Time (Mus musculus [11]): 24 h
- bioavailability [12]: 149%
- IC50 [13]: 45 nM
- bioavailability [2]: 127%
- microsomal CLint at 1 µM [3]: 7 to 7.7 µL/min/mg
- IC50 [14]: 2520 nM
- inhibition in vivo at 150 mg/kg (Mus musculus [15]): > 90%
- Ratio IC50 (Homo sapiens [16]): 50 to 100
- clearance [17]: 5 mL/min/kg
- AUC [18]: 172 µM·h
- IC50 [4]: 39 nM
- solubility [19]: 124 µM (≈ 55.8 µg/mL)
- Kp [20]: 0.17
- AUC [5]: 180 µM·h
- PPB at 4 h, 5 µM [21]: 0.98
- Ratio IC50 (Homo sapiens [22]): 50 to 100
- microsomal CLint [8]: 11 µL/min/mg

Structure (SMILES): C[C@H](Nc1ncc(F)c(N2C(=O)OC(C)(C)C2(C)C)n1)c1nc(-c2ccc(Cl)cc2)no1
- microsomal CLint at 1 µM [3]: 170 µL/min/mg

Structure (SMILES): C[C@H](Nc1nccc(N2C(=O)OC[C@@H]2[C@H](C)F)n1)c1cn(-c2ccc(C(F)F)cc2)cn1
- clearance [1]: 20 mL/min/kg
- PPB at 4 h, 5 µM [9]: 0.95
- bioavailability [2]: 82%
- solubility [19]: 422 µM (≈ 188 µg/mL)
- Kp [20]: < 0.1
- AUC [5]: 15 µM·h
- PPB at 4 h, 5 µM [21]: 0.92

Structure (SMILES): C[C@H](Nc1nccc(N2C(=O)OC[C@@H]2[C@H](C)F)n1)c1cn(-c2ccc(Cl)cc2)cn1
- microsomal CLint at 1 µM [3]: 148 µL/min/mg

Structure (SMILES): CC(C)[C@H]1COC(=O)N1c1ccnc(N[C@@H](C)c2ncc(Oc3ccc(F)cc3)cn2)n1
- microsomal CLint at 1 µM [3]: 238 µL/min/mg
- IC50 [6]: 39 nM

Structure (SMILES): CC(C)[C@H]1COC(=O)N1c1ccnc(N[C@@H](C)c2nc(-c3ccc(Cl)cc3)no2)n1
- microsomal CLint at 1 µM [3]: 302 µL/min/mg

Structure (SMILES): CC(Nc1nccc(N2CCOC2=O)n1)c1ncc(Oc2ccc(F)cc2)cn1 (racemic)
- microsomal CLint at 1 µM [3]: 35 µL/min/mg
- IC50 [6]: 8800 nM
